In ChEMBL document CHEMBL3414569, “Amino acid modified xanthone derivatives: novel, highly promising membrane-active antimicrobials for multidrug-resistant Gram-positive bacterial infections” (J Med Chem, 2015):
Converted amounts (≈) assume the structure as drawn. The source made the active and inactive calls.

What was measured:
[1] = test system: Staphylococcus aureus; assay: Antimicrobial activity against Staphylococcus aureus DM4001 by broth macrodilution method; format: functional
Procedure, shortened: (§1)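 Broth macrodilution MIC in Mueller Hinton broth following CLSI guidelines. Inoculum was prepared by direct colony suspension from an 18−20 h tryptic soy agar plate.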

[2] = test system: Staphylococcus aureus; assay: Antimicrobial activity against methicillin resistant Staphylococcus aureus DM21455 by broth macrodilution method; format: functional; procedure, shortened: as §1
[3] = test system: Staphylococcus aureus; assay: Antimicrobial activity against methicillin resistant Staphylococcus aureus DM09809R by broth macrodilution method; format: functional; procedure, shortened: as §1
[4] = test system: Bacillus cereus; assay: Antimicrobial activity against Bacillus cereus ATCC 11778 by broth macrodilution method; format: functional
Procedure, shortened: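 CLSI broth macrodilution in Mueller Hinton broth. Inoculum was made by direct colony suspension from colonies on an 18−20 h tryptic soy agar plate. The value is the MIC.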

[5] = Induction of hemolysis in New Zealand white rabbit RBC after 1 hr; format: cell-based, Oryctolagus cuniculus, Erythrocyte; conditions: New Zealand white, red blood cells (RBC)
Procedure, shortened: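 Fresh red blood cells isolated from New Zealand white rabbits. Lysis measured over a compound concentration series; HC50 taken as the concentration lysing 50% of RBCs.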

[6] = Retention time of the compound; format: physicochemical
Procedure, shortened: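 Reverse-phase HPLC of 20 μL injections of a 10 μg/mL sample at 1 mL/min. Gradient: 5−55% ACN over 5 min, then 55−95% over 15 min.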

[7] = Selectivity index, ratio of HC50 for induction of hemolysis in New Zealand white rabbit RBC to MIC for Staphylococcus aureus DM4001
[8] = Selectivity index, ratio of HC50 for induction of hemolysis in New Zealand white rabbit RBC to MIC for Staphylococcus aureus DM21455
[9] = Selectivity index, ratio of HC50 for induction of hemolysis in New Zealand white rabbit RBC to MIC for Staphylococcus aureus DM09809R
[10] = Selectivity index, ratio of HC50 for induction of hemolysis in New Zealand white rabbit RBC to MIC for Bacillus cereus ATCC 11778
[11] = test system: Staphylococcus aureus; assay: Antimicrobial activity against methicillin sensitive Staphylococcus aureus isolates by broth macrodilution method; format: functional
[12] = test system: Staphylococcus aureus; assay: Antimicrobial activity against vancomycin-intermediate sensitive Staphylococcus aureus isolates by broth macrodilution method; format: functional
[13] = test system: Staphylococcus aureus; assay: Antimicrobial activity against methicillin resistant Staphylococcus aureus isolates by broth macrodilution method; format: functional
[14] = test system: Staphylococcus aureus; assay: Antimicrobial activity against epidemic methicillin resistant Staphylococcus aureus isolates by broth macrodilution method; format: functional
[15] = test system: Staphylococcus aureus; assay: Antimicrobial activity against multidrug resistant Staphylococcus aureus isolates by broth macrodilution method; format: functional
[16] = test system: Staphylococcus epidermidis; assay: Antimicrobial activity against Staphylococcus epidermidis isolates by broth macrodilution method; format: functional
[17] = test system: Enterococcus; assay: Antimicrobial activity against vancomycin-sensitive Enterococcus isolates by broth macrodilution method; format: functional
[18] = test system: Enterococcus; assay: Antimicrobial activity against vancomycin-resistant Enterococcus isolates by broth macrodilution method; format: functional
[19] = test system: Streptococcus; assay: Antimicrobial activity against Streptococcus isolates by broth macrodilution method; format: functional
[20] = test system: Corynebacterium jeikeium; assay: Antimicrobial activity against Corynebacterium jeikeium isolates by broth macrodilution method; format: functional
[21] = test system: Listeria monocytogenes; assay: Antimicrobial activity against Listeria monocytogenes isolates by broth macrodilution method; format: functional
[22] = test system: Staphylococcus aureus; assay: Bactericidal activity against methicillin resistant Staphylococcus aureus DM21455 assessed as induction of bacterial killing at 1 times MIC after 1 hr by cell counting based time kill assay; format: functional
Procedure, shortened: (§2)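 Time-kill at 35 °C with colonies taken from an 18−20 h tryptic soy agar plate and suspended in CA-MHB at 10^5−10^6 CFU/mL, then drug added. Aliquots taken at set times were diluted 10-fold serially in D/E neutralization broth, spread on tryptic soy agar, incubated 48−72 h at 35 °C, and colonies counted. Strains: MRSA DM21455, vanA and vanB VRE.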

[23] = test system: Staphylococcus aureus; assay: Bactericidal activity against methicillin resistant Staphylococcus aureus DM21455 assessed as induction of bacterial killing at 2 times MIC after 30 mins by cell counting based time kill assay; format: functional; procedure, shortened: as §2
[24] = test system: Staphylococcus aureus; assay: Antimicrobial activity against Staphylococcus aureus ATCC 29213 by broth macrodilution method; format: functional; procedure, shortened: as §1
[25] = test system: Lipid bilayer; assay: Induction of vesicle leakage in DOPE/DOPG large unilamellar vesicles assessed as calcein release at 1/16 compound to lipid ratio by fluorescence assay; format: functional
Procedure, shortened: (§3)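 100 nm LUVs (DOPE/DOPG 75/25 or DOPC) made by film hydration in 80 mM calcein, 50 mM HEPES, 100 mM NaCl, 0.3 mM EDTA, pH 7.4. Then 7 freeze–thaw cycles, 15 extrusions and Sephadex G-50 clean-up. Compound added from DMF (<0.2%) at 50 μM final phospholipid. Fluorescence read at ex 490/em 520 nm for 30 min; 0.1% Triton X-100 set 100% lysis; three independent experiments.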

[26] = test system: Staphylococcus aureus; assay: Antimicrobial activity against Staphylococcus aureus ATCC 29213 at 0.5 times MIC measured after 17 passages by multistep passage drug resistance selection study relative to wild type Staphylococcus aureus ATCC 29213 before passage; format: functional
Procedure, shortened: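 Multipassage selection in S. aureus ATCC29213 across an eight-concentration dilution series. Growth was read after 20−22 h. Bacteria growing at 0.5 × MIC were repassaged into a fresh series, 17 passages in total. Resistance was defined as a more than 4-fold rise over the initial MIC.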

[27] = test system: Lipid bilayer; assay: Induction of vesicle leakage in DOPC large unilamellar vesicles assessed as calcein release at 1/16 compound to lipid ratio by fluorescence assay; format: functional; procedure, shortened: as §3
[28] = test system: Lipid bilayer; assay: Binding affinity to DOPE/DOPG large unilamellar vesicles by 1D 1H NMR spectroscopy
Procedure, shortened: (§4)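 Liposomes prepared as for the leakage LUVs: 30 mM DOPE/DOPG (75:25) or 30 mM DOPC. 1D 1H spectra of 1 mM compound recorded in water and in each liposome type at 600 MHz, 25 °C.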

[29] = test system: Staphylococcus aureus; assay: Antimicrobial activity against teicoplanin intermediate resistant Staphylococcus aureus isolates by broth macrodilution method; format: functional
[30] = test system: Lipid bilayer; assay: Binding affinity to DOPC large unilamellar vesicles by 1D 1H NMR spectroscopy; procedure, shortened: as §4
[31] = test system: Staphylococcus aureus; assay: Antimicrobial activity against methicillin resistant Staphylococcus aureus DM21455 in absence of 4% BSA by broth macrodilution method; format: functional; procedure, shortened: as §1
[32] = test system: Staphylococcus aureus; assay: Antimicrobial activity against methicillin resistant Staphylococcus aureus DM21455 in presence of 4% BSA by broth macrodilution method; format: functional
Procedure, shortened: (§5)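 MIC by CLSI broth macrodilution in Mueller Hinton broth, with BSA added to the bacterial suspension at a final 4% w/v. Inoculum was made by direct colony suspension from an 18−20 h tryptic soy agar plate.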

[33] = test system: Staphylococcus aureus; assay: Antimicrobial activity against Staphylococcus aureus ATCC 29213 in absence of 4% BSA by broth macrodilution method; format: functional; procedure, shortened: as §1
[34] = test system: Staphylococcus aureus; assay: Antimicrobial activity against Staphylococcus aureus ATCC 29213 in presence of 4% BSA by broth macrodilution method; format: functional; procedure, shortened: as §5
[35] = test system: Mus musculus; assay: Toxicity in C57BL6 mouse eye assessed as induction of toxicity related clinical signs at 3 mg/ml applied topically 5 times/day for 4 days; format: organism-based; conditions: in vivo, topical_or_ocular, 96 h
Procedure, shortened: (§6)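 Three healthy wild-type C57BL6 mice (6−8 weeks) per treatment received 0.5, 1 or 3 mg/mL compound in 10 mM PBS. Applied topically to the eye 5 times/day for 4 days. Corneal clarity checked daily through day 4 by slit-lamp biomicroscopy; histological sections also inspected.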

[36] = test system: Mus musculus; assay: Toxicity in C57BL6 mouse eye assessed as effect on corneal clarity at 3 mg/ml applied topically 5 times/day for 4 days by slit lamp biomicroscopy; format: organism-based, Cornea; conditions: in vivo, topical_or_ocular, 96 h; procedure, shortened: as §6
[37] = test system: Mus musculus; assay: Toxicity in C57BL6 mouse eye assessed as effect on wound closure at 3 mg/ml applied topically 5 times/day for 4 days by slit lamp biomicroscopy; format: organism-based; conditions: in vivo, topical_or_ocular, 96 h
[38] = test system: Mus musculus; assay: Toxicity in C57BL6 mouse eye assessed as inflammatory response at 3 mg/ml applied topically 5 times/day for 4 days by slit lamp biomicroscopy; format: organism-based; conditions: in vivo, topical_or_ocular, 96 h; procedure, shortened: as §6
[39] = test system: Staphylococcus aureus; assay: Antimicrobial activity against Staphylococcus aureus ATCC 29213 infected in mouse cornea infection model assessed as reduction in viable bacterial count at 0.3% solution applied topically 5 times/day dosed 1 day after infection relative to control; format: functional
Procedure, shortened: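 Mouse cornea given three superficial 1 mm scratches on one eye under ketamine/xylazine, then 10 μL of S. aureus ATCC 29213 suspension (1 × 10^8 CFU/mL in USP phosphate buffer) applied topically. Treated topically 5 times/day from day 1 postinfection; PBS negative control; 4 mice/group killed on days 1, 2 and 3. Corneas homogenized in 0.9% NaCl with 0.25% BSA, plated in duplicate on TSA (48 h, 35 °C); log10 CFU/cornea.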

Q: Which MIC [1] does the source give for COC(=O)[C@H](CCCNC(=N)N)NC(=O)COc1cc2oc3cc(OCC(=O)N[C@@H](CCCNC(=N)N)C(=O)OC)c(OC)c(CC=C(C)C)c3c(=O)c2c(O)c1CC=C(C)C here?
A: 2 µg/mL (≈ 2.31 µM)

Q: And the MIC [2]?
A: 3 µg/mL (≈ 3.46 µM)

Q: And the MIC [3]?
A: 3 µg/mL (≈ 3.46 µM)

Q: What about the MIC [4] of the same compound?
A: 2 µg/mL (≈ 2.31 µM)

Q: And the HC50 at 1 h [5]?
A: 232 µg/mL

Q: What about the Retention_time [6] of the same compound?
A: 7.96 min

Q: What about the Selectivity Index [7] of the same compound?
A: 77

Q: And the Selectivity Index [8]?
A: 77

Q: What about the Selectivity Index [9] of the same compound?
A: 77

Q: What about the Selectivity Index [10] of the same compound?
A: 77

Q: And the MIC [11]?
A: 2 µg/mL (≈ 2.31 µM)

Q: What about the MIC [12] of the same compound?
A: 4 µg/mL (≈ 4.61 µM)

Q: And the MIC [13]?
A: 2 µg/mL (≈ 2.31 µM)

Q: And the MIC [14]?
A: 2 µg/mL (≈ 2.31 µM)

Q: What about the MIC [15] of the same compound?
A: 2 µg/mL (≈ 2.31 µM)

Q: What about the MIC [16] of the same compound?
A: 2 µg/mL (≈ 2.31 µM)

Q: And the MIC [17]?
A: 2 µg/mL (≈ 2.31 µM)

Q: What about the MIC [18] of the same compound?
A: 2 µg/mL (≈ 2.31 µM)

Q: And the MIC [19]?
A: 4 µg/mL (≈ 4.61 µM)

Q: And the MIC [20]?
A: 4 µg/mL (≈ 4.61 µM)

Q: What about the MIC [21] of the same compound?
A: 4 µg/mL (≈ 4.61 µM)

Q: What about the Activity [22] of the same compound?
A: 99.9%

Q: What about the Activity [23] of the same compound?
A: 99.9%

Q: What about the MIC [24] of the same compound?
A: 3 µg/mL (≈ 3.46 µM)

Q: What about the Activity [25] of the same compound?
A: 68%

Q: And the Activity [26]?
A: Active

Q: And the Activity [27]?
A: 32%

Q: And the Activity [28]?
A: Active

Q: What about the MIC [29] of the same compound?
A: 2 µg/mL (≈ 2.31 µM)

Q: What about the Activity [30] of the same compound?
A: inactive

Q: What about the MIC [31] of the same compound?
A: 3.12 µg/mL (≈ 3.6 µM)

Q: And the MIC [32]?
A: 6.25 µg/mL

Q: And the MIC [33]?
A: 1.56 µg/mL (≈ 1.8 µM)

Q: And the MIC [34]?
A: 3.12 µg/mL

Q: What about the Activity [35] of the same compound?
A: Non-toxic

Q: And the Activity [36]?
A: Non-toxic

Q: And the Activity [37]?
A: Non-toxic

Q: What about the Activity [38] of the same compound?
A: Non-toxic

Q: What about the “inhibition (INH)” value [39] of the same compound?
A: 99.7%
